In ChEMBL document CHEMBL3853309, “Lovastatin Analogues from the Soil-Derived Fungus Aspergillus sclerotiorum PSU-RSPG178” (J Nat Prod, 2016):
Activity calls are given as the source filed them. The rule behind the calls is not given here.

Legend:
Plasmodium falciparum = assay: Antimalarial activity against multi-drug-resistant Plasmodium falciparum K1 by microculture radioisotope technique; format: functional
How it was run: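 Parasite: P. falciparum K1 (multidrug-resistant). Growth inhibition read by a microculture radioisotope method adapted from a published protocol. Dihydroartemisinine and mefloquine served as reference standards.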

[1] = Cytotoxicity against human MCF7 cells by resazurin microplate assay; format: functional, cell-based
How it was run: (§1)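 KB and MCF-7 cells assayed by resazurin microplate method; positive controls ellipticine and doxorubicin for KB, doxorubicin and tamoxifen for MCF-7.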

[2] = Cytotoxicity against African green monkey Vero cells; format: toxicity, cell-based; conditions: African green monkey (Chlorocebus sabaeus)
How it was run: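 Vero (African green monkey kidney fibroblast) cells tested in triplicate by the Hunt et al. method; ellipticine positive control.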

[3] = Cytotoxicity against human KB cells by resazurin microplate assay; format: functional, cell-based; how it was run: as §1
[4] = target: T1, 3-hydroxy-3-methylglutaryl-coenzyme A reductase (Homo sapiens) (UniProt P04035); assay: Inhibition of human HMGR catalytic domain at 200 uM using HMG-CoA as substrate measured every 20 secs for 10 mins relative to control
T1 sequence (whole entry): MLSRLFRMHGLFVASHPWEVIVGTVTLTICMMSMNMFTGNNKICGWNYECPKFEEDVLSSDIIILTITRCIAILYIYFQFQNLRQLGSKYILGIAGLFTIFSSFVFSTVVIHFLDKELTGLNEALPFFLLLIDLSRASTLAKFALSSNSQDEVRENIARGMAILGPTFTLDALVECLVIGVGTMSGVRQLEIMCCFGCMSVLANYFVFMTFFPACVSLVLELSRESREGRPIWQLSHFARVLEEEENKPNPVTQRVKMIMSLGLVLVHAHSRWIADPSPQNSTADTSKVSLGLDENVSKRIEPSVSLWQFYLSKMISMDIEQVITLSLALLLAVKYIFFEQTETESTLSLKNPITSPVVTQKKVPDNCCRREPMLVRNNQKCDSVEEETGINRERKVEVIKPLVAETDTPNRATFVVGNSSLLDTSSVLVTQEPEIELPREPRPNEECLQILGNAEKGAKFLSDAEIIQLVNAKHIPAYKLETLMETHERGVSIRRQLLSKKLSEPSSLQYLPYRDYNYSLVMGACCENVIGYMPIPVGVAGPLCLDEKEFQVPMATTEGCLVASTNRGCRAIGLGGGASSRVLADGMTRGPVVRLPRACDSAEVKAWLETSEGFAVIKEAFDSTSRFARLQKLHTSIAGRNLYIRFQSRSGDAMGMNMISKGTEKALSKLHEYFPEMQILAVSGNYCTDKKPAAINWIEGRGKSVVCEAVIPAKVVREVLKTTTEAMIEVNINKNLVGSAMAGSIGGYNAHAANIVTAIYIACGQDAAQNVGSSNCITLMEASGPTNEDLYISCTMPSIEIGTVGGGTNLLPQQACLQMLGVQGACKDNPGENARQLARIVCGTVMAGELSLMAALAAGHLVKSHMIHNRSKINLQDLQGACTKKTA
How it was run: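 Sigma HMG-CoA reductase kit, modified: 1× assay buffer, NADPH, HMG-CoA (800 μM final), test compound at 200 μM final; reaction started by adding human HMGR catalytic domain (0.6 μM final) at 37 °C. NADPH oxidation followed at 340 nm for 10 min, 20 s intervals.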

[5] = target: T1, 3-hydroxy-3-methylglutaryl-coenzyme A reductase (Homo sapiens); assay: Binding affinity to human HMGR catalytic domain at 50 uM in presence of 800 to 3200 uM HMG-CoA as substrate measured every 20 secs for 10 mins
How it was run: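 Direct-interaction test: compound at 50 μM with HMG-CoA at 800, 1600 and 3200 μM, plus NADPH and human HMGR catalytic domain at 37 °C. Activity read at 340 nm for 10 min at 20 s intervals, reported as percent inhibition versus untreated control; n = 3.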

[6] = target: T2, 3-hydroxy-3-methylglutaryl-coenzyme A reductase (Homo sapiens, UniProt P04035); assay: Inhibition of human HMGR catalytic domain using 800 uM HMG-CoA as substrate measured every 20 secs for 10 mins
T2 sequence (P04035 whole entry): T1 sequence (whole entry)
How it was run: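 Dose-response format of the kit assay: 1× buffer, NADPH, 800 μM HMG-CoA, graded compound concentrations, human HMGR catalytic domain 0.6 μM final added to start at 37 °C.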

[7] = target: T1, 3-hydroxy-3-methylglutaryl-coenzyme A reductase (Homo sapiens); conditions: 1 uM

inhibition [4] | SMILES | IC50 [1] | IC50 [2] | IC50 [3] | further results
– | O[C@@H](c1cc(C(F)(F)F)nc2c(C(F)(F)F)cccc12)[C@H]1CCCCN1 [(S,R)-MEFLOQUINE] | – | – | – | IC50 (Plasmodium falciparum): 0.0269 µM
– | COc1cccc2c1C(=O)c1c(O)c3c(c(O)c1C2=O)C[C@@](O)(C(=O)CO)C[C@@H]3O[C@H]1C[C@H](N)[C@H](O)[C@H](C)O1 [DOXORUBICIN] | 6.75 µM | – | – | –
– | CC/C(=C(\c1ccccc1)c1ccc(OCCN(C)C)cc1)c1ccccc1 [TAMOXIFEN] | 6.99 µM | – | – | –
– | Cc1c2ccncc2c(C)c2c1[nH]c1ccccc12 [ELLIPTECINE] | – | 1 µM | 2.03 µM | –
17.2% | CC[C@H](C)C(=O)O[C@H]1C[C@@H](C)C[C@@H]2C=C[C@H](C)[C@H](CC[C@@H]3CC=CC(=O)O3)[C@@H]12 | – | 14.5 µM | 15.2 µM | –
50% | CC[C@H](C)C(=O)O[C@H]1C[C@@H](C)[C@H](O)C2=C[C@@H](O)[C@H](C)[C@H](CC[C@@H]3CC=CC(=O)O3)[C@H]21 | – | 40 µM | 31.6 µM | Activity [5]: Active; IC50 [6]: 387 µM
42% | CC[C@H](C)C(=O)O[C@H]1C[C@@H](C)C=C2C=C[C@H](C)[C@H](CC[C@@H]3C[C@@H](O)CC(=O)O3)[C@H]21 [LOVASTATIN] | – | 2.2 µM | 15.6 µM | Activity [5]: Active
– | CC[C@H](C)C(=O)O[C@H]1C[C@H](O)C=C2C=C[C@H](C)[C@H](CC[C@@H](O)C[C@@H](O)CC(=O)O)[C@H]21 | – | – | – | inhibition [7]: 90.4%
– | C[C@H]1[C@@H](O)O[C@@H]2O[C@@]3(C)CC[C@H]4[C@H](C)CC[C@@H]1[C@@]24OO3 [ARTENIMOL] | – | – | – | IC50 (Plasmodium falciparum): 0.0023 µM
20.4% | CC[C@H](C)C(=O)O[C@H]1C[C@@H](C)[C@H](OC(C)=O)C2=C[C@@H](OC(C)=O)[C@H](C)[C@H](CC[C@@H]3CC=CC(=O)O3)[C@H]21 | 74.7 µM | 8.4 µM | 19.8 µM | –

SMILES | inhibition [4] | IC50 [1] | IC50 [2] | IC50 [3] | further results
CC[C@H](C)C(=O)O[C@H]1C[C@@H](C)C=C2C=C[C@H](C)[C@H](CC[C@@H]3CC=CC(=O)O3)[C@H]21 | 8.4% | 57.3 µM | 8.1 µM | 20.1 µM | –
